Seven compounds from ChEMBL document CHEMBL3108697, “Design of an amide N-glycoside derivative of β-glucogallin: a stable, potent, and specific inhibitor of aldose reductase” (J Med Chem, 2014) can be followed below.

Broadly, the inhibition is the change of the read-out against control, counted positive when it falls. As usually defined, the IC50 is the concentration at which inhibition is half-maximal.

The target of data set [1] is T1, Aldo-keto reductase family 1 member B1 (Homo sapiens, UniProt P15121). In words: Inhibition of human recombinant AKR1B1 expressed in Escherichia coli using DL-glyceraldehyde as substrate after 5 mins by spectrophotometry. A digest of the protocol: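 Enzyme inhibition was tested with recombinant human AKR1B1, using the natural substrate glyceraldehyde.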
The nature of data set [2]: Drug degradation in aqueous sulfuric acid solution at 250 uM at pH 0.33 at 80 degC after 30 mins by HPLC analysis. As to conditions: buffer, pH 0.33, 0.5 h. The data set is classed as physicochemical. An outline of the steps:
(§1)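 Compound kept in aqueous sulfuric acid (pH = 0.33) with heating at 80 °C. Intact compound remaining was quantified by HPLC against calibration curves.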

Data set [3] addresses Aldo-keto reductase family 1 member B10 (Homo sapiens) (UniProt O60218). Put plainly: Inhibition of AKR1B10 (unknown origin) using DL-glyceraldehyde as substrate at 15 uM after 5 mins by spectrophotometry.
In data set [4] the target is T1, Aldo-keto reductase family 1 member B1. Put plainly: Inhibition of human AKR1B1 expressing in PAR40 C57BL6 mouse lens assessed as inhibition of glucose-induced sorbitol accumulation at 25 to 50 uM after 72 hrs by colorimetric assay. The conditions noted are these: Lens of camera-type eye. A digest of the protocol:
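Lenses were taken from transgenic mice overexpressing human AKR1B1, and from wild-type mice. They were cultured ex vivo with 27.5 mM glucose and given vehicle (H₂O) or compound at 25 and 50 μM for 72 h. Sorbitol accumulation was measured.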

Data set [5] can be described thus: Drug degradation in aqueous sulfuric acid solution at 250 uM at pH 0.33 at 80 degC after 15 mins by HPLC analysis. The conditions noted are these: read-out: Drug degradation. The data set is classed as physicochemical. An outline of the steps: as §1
Data set [6] addresses T2, Aldo-keto reductase family 1 member A1 (Homo sapiens) (UniProt P14550).
T2 sequence (whole entry): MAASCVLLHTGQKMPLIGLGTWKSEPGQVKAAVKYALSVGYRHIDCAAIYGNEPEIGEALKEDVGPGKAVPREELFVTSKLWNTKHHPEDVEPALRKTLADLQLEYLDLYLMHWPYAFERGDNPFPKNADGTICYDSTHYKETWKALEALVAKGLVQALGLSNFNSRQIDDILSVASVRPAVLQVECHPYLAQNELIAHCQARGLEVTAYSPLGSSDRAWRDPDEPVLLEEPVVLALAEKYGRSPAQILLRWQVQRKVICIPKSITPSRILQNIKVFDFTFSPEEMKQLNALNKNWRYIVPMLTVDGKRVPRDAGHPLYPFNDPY
In words: Inhibition of AKR1A1 (unknown origin) using DL-glyceraldehyde as substrate at 15 uM after 5 mins by spectrophotometry.

The target in data set [7] is Aldo-keto reductase family 1 member B1 (Mus musculus) (UniProt P45376). Put plainly: Inhibition of AKR1B1 in mouse RAW264.7 cells assessed as inhibition of sorbitol accumulation at 50 uM after 24 hrs by colorimetric assay. The data set is classed as cell-based. An outline of the steps: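 Raw264.7 murine macrophages were incubated with compound for 24 h, then harvested. Intracellular sorbitol accumulation served as the read-out of AKR1B1 activity.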

Data set [8] in a line: Stability of the compound in aqueous sulfuric acid solution assessed as compound remaining at 250 uM at pH 0.33 at 80 degC after 6 days by HPLC analysis. The data set is classed as physicochemical. As to conditions: read-out: Stability. An outline of the steps:
as §1

SMILES strings stand for the structures. Active and inactive are the calls of the source. The calls are words filed in the database; no cut-off is given here.

Sequence of Aldo-keto reductase family 1 member B10 (Homo sapiens) (O60218 whole entry, looked up): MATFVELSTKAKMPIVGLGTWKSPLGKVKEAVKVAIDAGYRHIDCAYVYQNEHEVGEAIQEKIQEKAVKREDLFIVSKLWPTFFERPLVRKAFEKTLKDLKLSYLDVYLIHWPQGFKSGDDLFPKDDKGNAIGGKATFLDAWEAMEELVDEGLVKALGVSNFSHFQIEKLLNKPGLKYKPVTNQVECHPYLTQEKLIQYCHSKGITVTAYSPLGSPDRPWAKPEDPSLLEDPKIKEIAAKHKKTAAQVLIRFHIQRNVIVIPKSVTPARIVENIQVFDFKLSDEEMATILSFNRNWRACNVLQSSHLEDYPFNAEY

`OC[C@H]1O[C@@H](OCc2cn(Cc3cc(O)c(O)c(O)c3)nn2)[C@H](O)[C@@H](O)[C@@H]1O`: the inhibition result in data set [1] was “inactive”.
Same read-out and setting: the result for `OC[C@H]1O[C@@H](OCCc2cc(O)c(O)c(O)c2)[C@H](O)[C@@H](O)[C@@H]1O` reads “inactive”; that for `OC[C@H]1O[C@@H](n2cc(-c3cc(O)c(O)c(O)c3)nn2)[C@H](O)[C@@H](O)[C@@H]1O`, “inactive”.
As for `O=C(O[C@@H]1O[C@H](CO)[C@@H](O)[C@H](O)[C@H]1O)c1cc(O)c(O)c(O)c1`, the Stability entry in data set [2] is listed as “Unstable”. Besides, the inhibition entry in data set [3] and in data set [6] was “inactive” in each case. Besides, the inhibition in data set [4] came to 74%; in data set [7], 50%. Further, the degraded at 0.25 h, 250 µM in data set [5] was found to be 76%. The IC50 in data set [1] is 8 µM.
Turning to `O=C(Cc1cc(O)c(O)c(O)c1)N[C@@H]1O[C@H](CO)[C@@H](O)[C@H](O)[C@H]1O`, in data set [1], the inhibition result was “inactive”.
On to `O=C(N[C@@H]1O[C@H](CO)[C@@H](O)[C@H](O)[C@H]1O)c1cc(O)c(O)c(O)c1`, for which the inhibition entry in data set [3] and in data set [6] was “inactive” throughout. Further, the results for the inhibition in data set [4] and in data set [7] were 80% and 50%, respectively. Also, the remaining at 144 h, 250 µM in data set [8] was 96%. Besides, in data set [1], the IC50 was 9 µM.
With `OC[C@H]1O[C@@H](OCCCc2cc(O)c(O)c(O)c2)[C@H](O)[C@@H](O)[C@@H]1O`, in data set [1], the inhibition entry is “inactive”.
